Here are results for 20 compounds from ChEMBL document CHEMBL3745626, “Synthesis of β-boswellic acid derivatives as cytotoxic and apoptotic agents” (Bioorg Med Chem Lett, 2016).

For orientation: inhibition means the share of the control response that was lost under treatment. A word on the IC50: it is the midpoint of a concentration-inhibition curve.

The nature of assay [1]: Anticancer activity against human PC3 cells assessed as growth inhibition at 100 uM after 24 hrs by sulforhodamine B assay. The class given is functional. Particulars: PC-3, 24 h.
For assay [2], the system named is A549. The experiment in a line: Anticancer activity against human A549 cells assessed as growth inhibition at 100 uM after 24 hrs by sulforhodamine B assay. The conditions noted are these: A549, 24 h. The class given is functional. Background: Sulforhodamine B stains cellular protein and so reports cell mass.
Assay [3] is described as follows: Anticancer activity against human HT1080 cells assessed as growth inhibition at 100 uM after 24 hrs by sulforhodamine B assay. Type of assay: functional. The conditions noted are these: HT-1080, 24 h.
The nature of assay [4]: Anticancer activity against human HCT116 cells assessed as growth inhibition at 100 uM after 24 hrs by sulforhodamine B assay. The class given is functional. Particulars: HCT-116, 24 h.
The nature of assay [5]: Anticancer activity against human PC3 cells assessed as growth inhibition after 24 hrs by sulforhodamine B assay. The class given is functional, cell-based. Particulars: PC-3, 24 h. In a few lines:
(§1)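 SRB assay on human cancer cell lines over a range of concentrations; inhibitory values calculated from concentration–response data, mean ± SD of three experiments.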

Assay [6] can be described thus: Anticancer activity against human HCT116 cells assessed as growth inhibition after 24 hrs by sulforhodamine B assay. The conditions noted are these: HCT-116, 24 h. The class given is functional, cell-based. In a few lines: as §1
In another assay the test system is T47D. The experiment in a line: Anticancer activity against human T47D cells assessed as growth inhibition after 24 hrs by sulforhodamine B assay. Type of assay: functional, cell-based. In a few lines: as §1
The nature of assay [7]: Cytotoxicity against human FR2 cells assessed as growth inhibition after 24 hrs by sulforhodamine B assay. The conditions noted are these: FR2, 24 h. The class given is cell-based.
Assay [8] relates to A549. The experiment in a line: Anticancer activity against human A549 cells assessed as growth inhibition after 24 hrs by sulforhodamine B assay. The class given is functional, cell-based. The conditions noted are these: A549, 24 h. A digest of the protocol: as §1

For `COC(=O)[C@@]1(C)C(=O)/C(=C/c2cc(OC)cc(OC)c2)C[C@]2(C)[C@H]3CC=C4[C@@H]5[C@@H](C)[C@H](C)CC[C@]5(C)CC[C@@]4(C)[C@]3(C)CC[C@@H]12`, the inhibition at 100 µM in assay [1] stood at 41%; in the assay with A549 [2] it was 55%; in assay [3], 17%; in assay [4] it was 21%.

For the compound `COC(=O)[C@@]1(C)C(=O)/C(=C/c2ccc(Cl)cc2Cl)C[C@]2(C)[C@H]3CC=C4[C@@H]5[C@@H](C)[C@H](C)CC[C@]5(C)CC[C@@]4(C)[C@]3(C)CC[C@@H]12`, the inhibition at 100 µM in assay [1] is 79%; in the assay on A549 [2], 97%; in assay [3], 100%; in [4], 49%. The IC50 in [5] was 69.5 µM; in assay [6], more than 100 µM; in the assay on T47D, more than 100 µM; in assay [7], more than 100 µM; with A549 [8], 56.1 µM.

Take `COC(=O)[C@@]1(C)C(=O)/C(=C/c2ccccc2F)C[C@]2(C)[C@H]3CC=C4[C@@H]5[C@@H](C)[C@H](C)CC[C@]5(C)CC[C@@]4(C)[C@]3(C)CC[C@@H]12`: the inhibition at 100 µM was determined as 44% in assay [1], 47% in the assay on A549 [2], 23% in assay [3] and 0% in assay [4].

In the case of `COC(=O)[C@@]1(C)C(=O)/C(=C/c2ccc(Cl)cc2)C[C@]2(C)[C@H]3CC=C4[C@@H]5[C@@H](C)[C@H](C)CC[C@]5(C)CC[C@@]4(C)[C@]3(C)CC[C@@H]12`, the inhibition at 100 µM in assay [1] worked out at 10%; with A549 [2] it was 7%; in assay [3] it was 6%; in assay [4] it was 0%.

As to `COC(=O)[C@@]1(C)C(=O)/C(=C/c2ccc(F)c(Br)c2)C[C@]2(C)[C@H]3CC=C4[C@@H]5[C@@H](C)[C@H](C)CC[C@]5(C)CC[C@@]4(C)[C@]3(C)CC[C@@H]12`, the inhibition at 100 µM in [1] came out at 40%; in the assay on A549 [2], 47%; in assay [3], 43%; in assay [4], 27%.

Take `COC(=O)[C@@]1(C)C(=O)/C(=C/c2cccs2)C[C@]2(C)[C@H]3CC=C4[C@@H]5[C@@H](C)[C@H](C)CC[C@]5(C)CC[C@@]4(C)[C@]3(C)CC[C@@H]12`: the inhibition at 100 µM in assay [1] is 19%; with A549 [2], 42%; in assay [3], 37%; in [4], 40%.

Consider `COC(=O)[C@@]1(C)C(=O)/C(=C/c2ccc([N+](=O)[O-])cc2)C[C@]2(C)[C@H]3CC=C4[C@@H]5[C@@H](C)[C@H](C)CC[C@]5(C)CC[C@@]4(C)[C@]3(C)CC[C@@H]12`, for which the inhibition at 100 µM in assay [1] turned out to be 52%; in the assay with A549 [2], 47%; in assay [3] it was 36%; in assay [4], 30%.

As for `COC(=O)[C@@]1(C)C(=O)/C(=C/c2ccccn2)C[C@]2(C)[C@H]3CC=C4[C@@H]5[C@@H](C)[C@H](C)CC[C@]5(C)CC[C@@]4(C)[C@]3(C)CC[C@@H]12`, the inhibition at 100 µM in [1] worked out at 100%; with A549 [2], 100%; in [3], 95%; in [4] it was 100%. Moreover, the concentration for half-maximal inhibition (IC50) came out at 24.4 µM in assay [5]; 7.2 µM in assay [6]; 15.6 µM in the assay on T47D; 59 µM in [7]; 26.1 µM in the assay with A549 [8].

Consider `COC(=O)[C@@]1(C)C(=O)/C(=C/c2ccco2)C[C@]2(C)[C@H]3CC=C4[C@@H]5[C@@H](C)[C@H](C)CC[C@]5(C)CC[C@@]4(C)[C@]3(C)CC[C@@H]12`, for which the inhibition at 100 µM in [1] is 44%; with A549 [2], 48%; in assay [3], 16%; in assay [4], 18%.

`COC(=O)[C@@]1(C)C(=O)/C(=C/c2ccc(C)cc2)C[C@]2(C)[C@H]3CC=C4[C@@H]5[C@@H](C)[C@H](C)CC[C@]5(C)CC[C@@]4(C)[C@]3(C)CC[C@@H]12`: the inhibition at 100 µM in assay [1] was 11%; in the assay on A549 [2], 28%; in assay [3], 26%; in assay [4], 20%.

In the case of `COC(=O)[C@@]1(C)C(=O)/C(=C/c2ccccc2Cl)C[C@]2(C)[C@H]3CC=C4[C@@H]5[C@@H](C)[C@H](C)CC[C@]5(C)CC[C@@]4(C)[C@]3(C)CC[C@@H]12`, the inhibition at 100 µM in assay [1] was 25%; with A549 [2] it was 0%; in assay [3], 21%; in assay [4], 0%.

As for `COC(=O)[C@@]1(C)C(=O)/C(=C/c2ccc(F)cc2F)C[C@]2(C)[C@H]3CC=C4[C@@H]5[C@@H](C)[C@H](C)CC[C@]5(C)CC[C@@]4(C)[C@]3(C)CC[C@@H]12`, the inhibition at 100 µM in assay [1] was found to be 20%; with A549 [2] it was 33%; in assay [3] it was 0%; in assay [4], 32%.

Regarding `COC(=O)[C@@]1(C)C(=O)CC[C@]2(C)[C@H]3CC=C4[C@@H]5[C@@H](C)[C@H](C)CC[C@]5(C)CC[C@@]4(C)[C@]3(C)CC[C@@H]12`, the inhibition at 100 µM in assay [1] was determined as 44%; in the assay on A549 [2], 56%; in assay [3], 21%; in assay [4], 58%.

Consider `COC(=O)[C@@]1(C)C(=O)/C(=C/c2cccc([N+](=O)[O-])c2)C[C@]2(C)[C@H]3CC=C4[C@@H]5[C@@H](C)[C@H](C)CC[C@]5(C)CC[C@@]4(C)[C@]3(C)CC[C@@H]12`, for which the inhibition at 100 µM in [1] was 10%; with A549 [2], 0%; in [3], 13%; in assay [4], 6%.

For `COC(=O)[C@@]1(C)C(=O)/C(=C/c2ccc(OC(F)(F)F)cc2)C[C@]2(C)[C@H]3CC=C4[C@@H]5[C@@H](C)[C@H](C)CC[C@]5(C)CC[C@@]4(C)[C@]3(C)CC[C@@H]12`, the inhibition at 100 µM turned out to be 35% in assay [1], 14% in the assay on A549 [2], 78% in [3] and 0% in [4].

With `COC(=O)[C@@]1(C)C(=O)/C(=C/c2cccc(Br)c2)C[C@]2(C)[C@H]3CC=C4[C@@H]5[C@@H](C)[C@H](C)CC[C@]5(C)CC[C@@]4(C)[C@]3(C)CC[C@@H]12`, the inhibition at 100 µM in [1] worked out at 6%; in the assay with A549 [2] it was 14%; in assay [3], 15%; in assay [4], 8%.

In the case of `COC(=O)[C@@]1(C)C(=O)/C(=C/c2ccc3ccccc3n2)C[C@]2(C)[C@H]3CC=C4[C@@H]5[C@@H](C)[C@H](C)CC[C@]5(C)CC[C@@]4(C)[C@]3(C)CC[C@@H]12`, the inhibition at 100 µM in assay [1] was 44%; in the assay on A549 [2], 37%; in assay [3] it was 43%; in assay [4], 37%.

Turning to `COC(=O)[C@@]1(C)C(=O)/C(=C/c2c(Cl)cccc2Cl)C[C@]2(C)[C@H]3CC=C4[C@@H]5[C@@H](C)[C@H](C)CC[C@]5(C)CC[C@@]4(C)[C@]3(C)CC[C@@H]12`, the inhibition at 100 µM worked out at 24% in assay [1], 74% in the assay with A549 [2], 99% in [3] and 57% in assay [4].

As to `COC(=O)[C@@]1(C)C(=O)/C(=C/c2ccccc2[N+](=O)[O-])C[C@]2(C)[C@H]3CC=C4[C@@H]5[C@@H](C)[C@H](C)CC[C@]5(C)CC[C@@]4(C)[C@]3(C)CC[C@@H]12`, the inhibition at 100 µM in assay [1] came out at 11%; in the assay on A549 [2] it was 42%; in [3] it was 100%; in assay [4] it was 21%.

As to `COC(=O)[C@@]1(C)C(=O)/C(=C/c2cc(C(F)(F)F)cc(C(F)(F)F)c2)C[C@]2(C)[C@H]3CC=C4[C@@H]5[C@@H](C)[C@H](C)CC[C@]5(C)CC[C@@]4(C)[C@]3(C)CC[C@@H]12`, the inhibition at 100 µM in [1] was 7%; with A549 [2] it was 5%; in assay [3], 0%; in assay [4], 10%.
